Values after ≈ are worked out from the molar mass of the structure shown. Values belong to the compound of their own block, whether it stands above or below them.
Columns and labels:
[1] = target: T1, Tyrosine-protein kinase JAK3 (Homo sapiens) (UniProt P52333); test: Inhibition of recombinant human GST-tagged JAK3 expressed in baculovirus expression system at 1 uM relative to control
T1 sequence (whole entry): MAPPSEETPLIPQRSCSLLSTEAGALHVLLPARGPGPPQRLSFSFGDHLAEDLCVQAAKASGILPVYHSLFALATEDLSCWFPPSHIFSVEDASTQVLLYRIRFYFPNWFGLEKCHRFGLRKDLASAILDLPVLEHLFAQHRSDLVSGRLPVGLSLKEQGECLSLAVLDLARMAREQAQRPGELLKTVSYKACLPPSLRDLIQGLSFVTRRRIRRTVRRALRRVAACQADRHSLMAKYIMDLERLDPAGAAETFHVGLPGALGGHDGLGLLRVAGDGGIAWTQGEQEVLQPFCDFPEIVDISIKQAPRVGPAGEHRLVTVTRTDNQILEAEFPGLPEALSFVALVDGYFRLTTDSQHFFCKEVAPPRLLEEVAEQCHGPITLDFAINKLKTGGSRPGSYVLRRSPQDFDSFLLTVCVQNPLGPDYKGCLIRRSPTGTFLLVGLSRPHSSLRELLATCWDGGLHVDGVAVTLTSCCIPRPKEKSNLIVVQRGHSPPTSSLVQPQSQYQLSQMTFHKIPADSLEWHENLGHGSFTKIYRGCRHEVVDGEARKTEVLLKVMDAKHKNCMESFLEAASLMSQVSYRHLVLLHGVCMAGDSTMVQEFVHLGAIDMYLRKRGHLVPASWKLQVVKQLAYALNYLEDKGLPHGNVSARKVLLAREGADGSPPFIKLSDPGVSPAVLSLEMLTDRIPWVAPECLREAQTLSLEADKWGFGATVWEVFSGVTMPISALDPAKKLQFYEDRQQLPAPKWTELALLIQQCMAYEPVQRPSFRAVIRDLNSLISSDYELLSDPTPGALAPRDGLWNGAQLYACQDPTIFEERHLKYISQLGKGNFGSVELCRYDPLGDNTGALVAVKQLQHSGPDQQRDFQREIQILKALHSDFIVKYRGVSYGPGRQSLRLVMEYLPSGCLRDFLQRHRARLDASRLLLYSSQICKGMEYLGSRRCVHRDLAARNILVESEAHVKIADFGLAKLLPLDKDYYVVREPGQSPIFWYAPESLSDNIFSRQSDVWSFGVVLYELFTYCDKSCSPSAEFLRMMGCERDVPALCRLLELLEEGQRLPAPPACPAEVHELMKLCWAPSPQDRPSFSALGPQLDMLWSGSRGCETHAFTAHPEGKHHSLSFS
Summary of the method: (§1)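 Forty-kinase selectivity panel; each compound tested at a single 1 µM concentration in the presence of 1 mM ATP; result given as percent inhibition.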

[2] = Clearance in rat hepatocytes assessed per million cells; assay type: ADME, cell-based, Hepatocyte
[3] = Oral bioavailability in rat at 5 mg/kg administered via gavage; assay type: ADME, organism-based; settings: in vivo
Summary of the method: (§2)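 Rat, oral dosing as a solution.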

[4] = target: T2, Serine/threonine-protein kinase Nek2 (Homo sapiens) (UniProt P51955); test: Inhibition of recombinant human full length His-tagged NEK2 expressed in baculovirus expression system at 1 uM relative to control; summary of the method: as §1
T2 sequence (whole entry): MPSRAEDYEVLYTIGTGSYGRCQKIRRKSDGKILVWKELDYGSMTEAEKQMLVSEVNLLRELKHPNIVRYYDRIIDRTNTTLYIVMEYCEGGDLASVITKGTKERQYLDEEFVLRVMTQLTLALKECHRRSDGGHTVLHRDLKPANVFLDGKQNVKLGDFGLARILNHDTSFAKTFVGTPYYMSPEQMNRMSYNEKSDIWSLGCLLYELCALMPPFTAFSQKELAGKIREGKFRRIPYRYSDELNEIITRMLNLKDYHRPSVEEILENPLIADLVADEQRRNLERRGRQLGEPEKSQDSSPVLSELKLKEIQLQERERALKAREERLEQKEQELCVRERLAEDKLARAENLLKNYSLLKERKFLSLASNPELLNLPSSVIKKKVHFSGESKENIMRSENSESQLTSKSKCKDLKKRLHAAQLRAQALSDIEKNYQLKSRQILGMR

[5] = Thermodynamic solubility of the compound at pH 7.4; assay type: physicochemical; settings: buffer, read-out: Therm_solubility
[6] = Clearance in rat at 1 mg/kg, iv by LC-MS/MS analysis; assay type: ADME, organism-based; settings: in vivo
Summary of the method: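 Rat, single 1 mg/kg intravenous dose.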

[7] = Oral bioavailability in rat at 1 mg/kg administered via gavage; assay type: ADME, organism-based; settings: in vivo; summary of the method: as §2

SMILES: COc1cc(C)c(C(N)=O)cc1C(=O)Nc1cccc(-c2nncn2C(C)C)n1
inhibition [1]: 3%

SMILES: COc1cc(C)c(S(C)(=O)=O)cc1C(=O)Nc1cccc(-c2nncn2C(C)C)n1
inhibition [1]: 0%

SMILES: COc1cc(C)c(S(N)(=O)=O)cc1C(=O)Nc1cccc(-c2nncn2C(C)C)n1
inhibition [1]: 16% | inhibition [4]: 0%

Now from value to compound:

inhibition [1]: -8% | CLH [2]: < 6 µL/min/1e6 cells | bioavailability [3]: < 1% | inhibition [4]: -3% | solubility thermodynamic [5]: 1.2 µM (≈ 0.5 µg/mL) | clearance [6]: 35 mL/min/kg
SMILES: COc1ccc(S(N)(=O)=O)cc1C(=O)Nc1cccc(-c2nncn2C(C)C)n1

inhibition [1]: 12% | CLH [2]: < 6 µL/min/1e6 cells | bioavailability [7]: 8% | inhibition [4]: 1% | solubility thermodynamic [5]: 5 µM (≈ 2.08 µg/mL) | clearance [6]: 41 mL/min/kg
SMILES: COc1ccc(S(C)(=O)=O)cc1C(=O)Nc1cccc(-c2nncn2C(C)C)n1
